Measurements as given in ChEMBL document CHEMBL1671655, “Anidulafungin is fungicidal and exerts a variety of postantifungal effects against Candida albicans, C. glabrata, C. parapsilosis, and C. krusei isolates” (2009).
Values after ≈ are worked out from the molar mass of the structure shown. Active and inactive are the calls of the source. The rule behind the calls is not given here. Starred links: 1 amine or outer side, 2 acyl side, 3 side chain; linkers in the order of their positions; H or OH if unused. Positions of bridges follow the written chain, without caps; N, C: chain ends. Non-standard residues stand in square brackets, D forms with d. Residues, ends and D or L forms follow the SMILES beside them. *: point of attachment. pTerphenylCO(4''-OnC5H11) = CCCCCOc1ccc(-c2ccc(-c3ccc(C(=O)*)cc3)cc2)cc1; Orn(4R-OH,5R-OH) = O=C([C@H](C[C@@H](O)[C@@H](O)N[*:3])N[*:1])[*:2]; hTyr(3S-OH,4S-OH) = N[C@H](C(=O)O)[C@H](O)[C@@H](O)c1ccc(O)cc1; Pro(3S-OH,4S-Me) = C[C@H]1CN[C@H](C(=O)O)[C@H]1O; Hyp = O=C(O)[C@@H]1C[C@@H](O)CN1

Tests used:
Candida albicans [1] = test: Fungicidal activity against Candida albicans isolate 2 assessed as log reduction in bacterial count at 16 times MIC after 48 hrs by time-kill analysis; assay type: functional; details: isolate 2, 48 h
Method in brief: (§1)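 Isolates subcultured twice on SDA, suspended to 0.5 McFarland, giving ~1 x 10^5 to 5 x 10^5 CFU/ml in MOPS-buffered RPMI 1640 (pH 7.0) with or without drug at multiples of MIC (MIC by CLSI M27-A3). Tubes shaken at 35°C with continuous drug. Sampled at 0–48 h, diluted 10-fold and plated on SDA; CFU counted after 48 h at 35°C. Run twice per isolate; means.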

Candida albicans [2] = test: Fungicidal activity against Candida albicans isolate 2 assessed as log reduction in bacterial count at MIC after 48 hrs by time-kill analysis; assay type: functional; details: isolate 2, 48 h; method in brief: as §1
Candida parapsilosis [3] = test: Fungicidal activity against Candida parapsilosis isolate A assessed as log reduction in bacterial count at 4 times MIC after 48 hrs by time-kill analysis; assay type: functional; details: Lodderomyces parapsilosis
Method in brief: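 Isolates subcultured twice on SDA, then suspended to 0.5 McFarland and diluted into RPMI 1640 (MOPS, pH 7.0) with or without anidulafungin, giving about 1 x 10^5 to 5 x 10^5 CFU/ml. Tubes were shaken at 35°C. Samples were taken at 0, 2, 4, 8, 12, 24 and 48 h, serially diluted 10-fold, plated on SDA, and CFU counted after 48 h at 35°C. Each isolate was run twice; mean values.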

Nakaseomyces glabratus [4] = test: Fungicidal activity against Candida glabrata isolate 1 assessed as log reduction in bacterial count at 4 times MIC after 48 hrs by time-kill analysis; assay type: functional; details: isolate 1, 48 h; method in brief: as §1
Pichia kudriavzevii [5] = test: Fungicidal activity against Candida krusei isolate 1 assessed as log reduction in bacterial count at 16 times MIC after 48 hrs by time-kill analysis; assay type: functional; details: isolate 1, 48 h; method in brief: as §1
Candida parapsilosis [6] = test: Fungicidal activity against Candida parapsilosis isolate 1 assessed as log reduction in bacterial count at 4 times MIC after drug exposure for 1 hr followed by washout measured after 48 hrs in the absence of drug by PAFE study; assay type: functional; details: Lodderomyces parapsilosis
Method in brief: (§2)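 Inoculum about 1 x 10^5 to 5 x 10^5 CFU/ml in RPMI 1640 (MOPS, pH 7.0) with drug, shaken at 35°C for 1 h. Cells were then washed and centrifuged at 1,400 x g for 10 min (3 cycles) and resuspended in warm drug-free RPMI. Samples plated on SDA at 0, 2, 4, 8, 12, 24 and 48 h; CFU counted after 48 h at 35°C. Run twice per isolate; means.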

Candida parapsilosis [7] = test: Fungicidal activity against Candida parapsilosis isolate S assessed as log reduction in bacterial count at 4 times MIC after drug exposure for 1 hr followed by washout measured after 48 hrs in the absence of drug by PAFE study; assay type: functional; details: Lodderomyces parapsilosis; method in brief: as §2
Nakaseomyces glabratus [8] = test: Fungicidal activity against Candida glabrata isolate 1 assessed as log reduction in bacterial count at 16 times MIC after drug exposure for 1 hr followed by washout measured after 48 hrs in the absence of drug by PAFE study; assay type: functional
Method in brief: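 Starting inoculum ~1 x 10^5 to 5 x 10^5 CFU/ml in MOPS-buffered RPMI 1640 (pH 7.0) with drug at multiples of the CLSI M27-A3 MIC. After 1 h at 35°C, cells washed and centrifuged three times at 1,400 x g for 10 min, then resuspended in warm drug-free RPMI. Shaken at 35°C and plated on SDA at 0–48 h; CFU counted after 48 h. Run twice per isolate; means.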

Candida tropicalis = test: Antifungal activity against Candida tropicalis by NCCLS M27A broth microdilution method; assay type: functional
Candida albicans [9] = test: Antifungal activity against Candida albicans ATCC 90028 by CLSI M27-A3 broth microdilution method; assay type: functional
Method in brief: (§3)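 CLSI M27-A3 broth microdilution in RPMI 1640 buffered to pH 7.0 with MOPS. Starting inoculum 0.5 x 10^3 to 2.5 x 10^3 cells/ml, incubated at 35°C. MIC read as the lowest concentration giving >50% growth reduction versus control. Each isolate tested on at least three occasions.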

Nakaseomyces glabratus [10] = test: Antifungal activity against Candida glabrata isolate 1 by CLSI M27-A3 broth microdilution method; assay type: functional; method in brief: as §3
Pichia kudriavzevii [11] = test: Antifungal activity against Candida krusei isolate 1 by CLSI M27-A3 broth microdilution method; assay type: functional; method in brief: as §3
Nakaseomyces glabratus [12] = test: Increase in susceptibility to SDS in Candida glabrata isolate 3 assessed as cell wall damage at 4 times MIC after 1 hr relative to control; assay type: functional, organism-based
Method in brief: (§4)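 Cells recovered 8 h after a 1-h drug exposure were grown in YPD with 1% glucose to exponential phase and adjusted to OD599 0.1. Undiluted culture and 10-fold serial dilutions were spotted onto YPD plates containing SDS (0.01 to 0.04%), then incubated 72 h at 30°C. Growth compared with unexposed control cells; triplicate.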

Candida albicans [13] = test: Increase in susceptibility to SDS in Candida albicans ATCC 90028 assessed as cell wall damage at 16 times MIC after 1 hr relative to control; assay type: functional, organism-based; method in brief: as §4
Candida parapsilosis [14] = test: Increase in susceptibility to calcofluor white in Candida parapsilosis isolate A assessed as cell wall damage at MIC after 1 hr relative to control; assay type: functional, organism-based
Method in brief: (§5)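 Candida given a 1-h anidulafungin pulse in MOPS-buffered RPMI 1640 (pH 7.0) at 35°C, washed three times by centrifugation, and regrown drug-free. Cells collected 8 h later, grown in YPD with 1% glucose to exponential phase, and set to OD599 0.1. Undiluted culture and 10-fold dilutions (4 µl) spotted on YPD plates with calcofluor white, then 30°C for 72 h. Triplicate; compared with no-drug cells.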

Candida albicans [15] = test: Increase in susceptibility to calcofluor white in Candida albicans ATCC 90028 assessed as cell wall damage at 4 times MIC after 1 hr relative to control; assay type: functional, organism-based
Method in brief: (§6)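 Cells recovered 8 h after a 1-h drug exposure were grown to exponential phase in YPD with 1% glucose and adjusted to OD599 0.1. Undiluted and 10-fold serially diluted cultures were spotted onto YPD plates containing calcofluor white, then incubated at 30°C for 72 h. Growth compared with no-drug control cells; triplicate.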

Candida parapsilosis [16] = test: Increase in susceptibility to calcofluor white in Candida parapsilosis isolate 1 assessed as cell wall damage at 4 times MIC after 1 hr relative to control; assay type: functional, organism-based; method in brief: as §5
Nakaseomyces glabratus [17] = test: Increase in susceptibility to calcofluor white in Candida glabrata isolate 1 assessed as cell wall damage at 16 times MIC after 1 hr relative to control; assay type: functional, organism-based; method in brief: as §6
Pichia kudriavzevii [18] = test: Increase in susceptibility to calcofluor white in Candida krusei isolate ATCC 6258 assessed as cell wall damage at 16 times MIC after 1 hr relative to control; assay type: functional, organism-based; method in brief: as §6
Nakaseomyces glabratus [19] = test: Antifungal activity against Candida glabrata isolate 1 assessed as cell wall damage at MIC by Transmission electron microscopy; assay type: functional, organism-based
Method in brief: (§7)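 Cells recovered 8 h after a 1-h drug exposure were grown on SDA for 24 h at 35°C. Colonies fixed at 4°C in 0.1 M cacodylate (pH 7.2) with 2% glutaraldehyde and 2% paraformaldehyde, ethanol-dehydrated and embedded in Lowicryl K4M. Thin sections examined by transmission EM.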

Candida parapsilosis [20] = test: Antifungal activity against Candida parapsilosis isolate A assessed as cell wall damage at 4 times MIC by Transmission electron microscopy; assay type: functional, organism-based; method in brief: as §7
Candida parapsilosis [21] = test: Antifungal activity against Candida parapsilosis isolate A coincubated with mouse J774 macrophages assessed as macrophage induced bacterial cell killing at 4 times MIC (reference value: 19 +/- 9 %); assay type: functional

In the case of `CCCCCOc1ccc(-c2ccc(-c3ccc(C(=O)N[C@H]4C[C@@H](O)[C@@H](O)NC(=O)[C@@H]5[C@@H](O)[C@@H](C)CN5C(=O)[C@H]([C@@H](C)O)NC(=O)[C@H]([C@H](O)[C@@H](O)c5ccc(O)cc5)NC(=O)[C@@H]5C[C@@H](O)CN5C(=O)[C@H]([C@@H](C)O)NC4=O)cc3)cc2)cc1` [ANIDULAFUNGIN] ({pTerphenylCO(4''-OnC5H11)}-[Orn(4R-OH,5R-OH)]T[Hyp][hTyr(3S-OH,4S-OH)]T[Pro(3S-OH,4S-Me)]; lactam 1-C), the log reduction (Candida albicans [1]) was 2.86 log CFU/ml, the log reduction (Candida albicans [2]) was 0.89 log CFU/ml and the log reduction (Candida parapsilosis [3]) was 3.19 log CFU/ml. For the same compound, the log reduction (Nakaseomyces glabratus [4]) was 2.77 log CFU/ml, the log reduction (Pichia kudriavzevii [5]) was 3 log CFU/ml and the log reduction (Candida parapsilosis [6]) was 2.46. It also gave a log reduction (Candida parapsilosis [7]) of 2.17, a log reduction (Nakaseomyces glabratus [8]) of 3.36 and an MIC90 (Candida tropicalis) of 0.06 mg/L (≈ 0.0526 µM). It also gave an MIC (Candida albicans [9]) of 0.03 mg/L (≈ 0.0263 µM), an MIC (Nakaseomyces glabratus [10]) of 0.06 mg/L (≈ 0.0526 µM) and an MIC (Pichia kudriavzevii [11]) of 0.03 mg/L (≈ 0.0263 µM). The Activity (Nakaseomyces glabratus [12]) was “Active”, the Activity (Candida albicans [13]) was “Active” and the Activity (Candida parapsilosis [14]) was “Active”. The Activity (Candida albicans [15]) was “Active”, the Activity (Candida parapsilosis [16]) was “Active” and the Activity (Nakaseomyces glabratus [17]) was “Active”. The Activity (Pichia kudriavzevii [18]) was “Active”, the Activity (Nakaseomyces glabratus [19]) was “Active” and the Activity (Candida parapsilosis [20]) was “Active”. The “inhibition (INH)” value (Candida parapsilosis [21]) was 42%.
